# Compounds with a hit are over-represented: about 3.7% of the library has one in this group of screens.
# KCNQ1 pot: potentiators or activators of human KCNQ1 potassium channel; 310,000 compounds, 0.35% hits; B-score at 10 µM; CHO-K1 KCNQ1, thallium flux FluxOR fluorescence; hits give high values;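 active means fluorescence ratio B-score, a plate-corrected score, at least three library SD, with initial intensity B-score within 5 SD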
# Target sequence (P51787 whole entry, looked up): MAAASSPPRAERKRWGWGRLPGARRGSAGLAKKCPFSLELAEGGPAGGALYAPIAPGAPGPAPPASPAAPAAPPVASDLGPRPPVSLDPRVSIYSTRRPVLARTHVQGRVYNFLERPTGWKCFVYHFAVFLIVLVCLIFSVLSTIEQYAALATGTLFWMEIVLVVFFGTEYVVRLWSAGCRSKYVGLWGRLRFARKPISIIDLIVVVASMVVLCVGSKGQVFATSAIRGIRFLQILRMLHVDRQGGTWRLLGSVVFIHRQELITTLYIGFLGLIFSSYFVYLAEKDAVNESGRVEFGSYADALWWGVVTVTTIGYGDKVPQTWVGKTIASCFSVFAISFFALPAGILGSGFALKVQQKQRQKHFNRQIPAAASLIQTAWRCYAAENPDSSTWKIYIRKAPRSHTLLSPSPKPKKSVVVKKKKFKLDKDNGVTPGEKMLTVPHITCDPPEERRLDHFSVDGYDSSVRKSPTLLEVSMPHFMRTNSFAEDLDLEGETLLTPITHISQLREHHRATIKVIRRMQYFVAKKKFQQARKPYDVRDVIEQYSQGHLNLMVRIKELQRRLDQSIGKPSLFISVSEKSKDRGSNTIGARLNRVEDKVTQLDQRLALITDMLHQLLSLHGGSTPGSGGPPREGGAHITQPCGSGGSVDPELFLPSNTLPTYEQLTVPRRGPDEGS
#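 System: CHO-K1 cells stably expressing KCNQ1 / Medium: assay buffer for compound exposure, DMSO matched across wells / Reagent: thallium- and potassium-containing depolarizing buffer / Compound: one concentration, matched DMSO / Incubation: 20 min compound pretreatment at room temperature / Measured by: kinetic FluxOR fluorescence, 10 s baseline plus 110 s post-stimulus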
# KCNK3 block: human KCNK3 channel inhibition, primary screen; B-score at 10 µM; CHO-KCNK3 thallium flux, FluxOR fluorescence; hits give low values; 340,000 compounds, 0.84% hits; O14649;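 active means B-score under library mean minus 4 SD, starting fluorescence ratio at most library mean plus 5 SD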;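 further: more negative B-score means stronger inhibition of thallium flux through KCNK3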
# Kir21 inh: inhibitors of mouse Kir2.1 inward-rectifier potassium channel | P35561 | HEK293-Kir2.1, FluxOR thallium flux fluorescence; hits give low values | B-score at 10 µM | 310,000 compounds, 0.85% hits | AID 1672;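 active means fluorescence ratio B-score at or below minus 3 SD of library scores, with starting-brightness B-score within 2 SD, cut at about -4.2 in these data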;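 further: channel flux triggered by added potassium and thallium sulfate stimulus; B-score of peak minus minimum fluorescence over baseline after thallium stimulus; more negative B-score means stronger Kir2.1 block with less thallium influx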
# hERG protect: shields human hERG channel from block by proarrhythmic agents; CHO-hERG, FluxOR thallium flux, dofetilide IC70 present; activation (rescue from dofetilide block), less the hit threshold, % at 10 µM; 310,000 compounds, 0.51% hits; AID 1511; Q12809;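 active means activation above the mean of controls blocked by dofetilide plus 5 SD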;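 further: thallium influx through hERG after potassium depolarization seen as dye fluorescence rise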
# KCNQ1 inh: inhibitors of human KCNQ1 potassium channel; AID 2642; CHO-K1 KCNQ1, FluxOR thallium flux fluorescence; hits give high values; B-score at 10 µM; 310,000 compounds, 1.3% hits; P51787;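 active means compounds whose thallium flux B-score, printed positive for inhibition, exceeds three library SD while starting fluorescence stays within three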;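 further: channel opened by potassium depolarization with thallium stimulus after 20 min compound exposure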
# KCNK9 block: inhibitors of human KCNK9 two-pore domain potassium channel | Q9NPC2 | 310,000 compounds, 1.2% hits | B-score at 10 µM | HEK293 KCNK9, FluxOR thallium flux fluorescence; hits give low values | AID 488922;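 active means ratio B-score over 3 SD below the library mean, with starting fluorescence within 5 SD of its mean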;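 further: negative B-score means less thallium flux so channel inhibition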
# KCNK9 block conf: human KCNK9 inhibitor confirmation; shares compounds with KCNK9 block; HEK293 KCNK9 cells, FluxOR thallium flux fluorescence; inhibition, % at 10 µM; 4,900 compounds, 43% hits;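 active means thallium signal inhibited by more than 5 SD of the compound-free buffer control wells, on both duplicate plates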;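 further: 0% = assay buffer control wells without compound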
# Kir2-1 spec: selectivity of KCNK9 modulators against mouse Kir2.1 | shares compounds with KCNK9 block | Kir2.1 cells, FluxOR thallium flux fluorescence | inhibition, % at 10 µM | 4,900 compounds, 4% hits;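 active means thallium signal drop more than 5 SD beyond the mean of the no-compound control wells, seen in both duplicate plates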;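 further: signal is fluorescence rise after thallium addition divided by baseline fluorescence; plate controls were assay buffer only for no effect and full block by chlorpromazine control for full effect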
# KCNK9 uninduced: non-induced cell nonspecific activity of KCNK9 modulators. shares compounds with KCNK9 block. non-induced KCNK9-HEK293, FluxOR thallium flux. inhibition, % at 10 µM. 4,900 compounds, 40% hits. AID 492997;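 active means thallium signal drop beyond 5 SD of the untreated control mean, on both duplicate plates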;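 further: plate controls were buffer only IC0 wells for no effect and SID17386958 at its maximal inhibitory level for full effect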
# The depositor's hits bear a star; i = inactive; x = no result shown.
SMILES,KCNQ1 pot,KCNK3 block,Kir21 inh,hERG protect,KCNQ1 inh,KCNK9 block,KCNK9 block conf,Kir2-1 spec,KCNK9 uninduced
CC1CC(C)CN(S(=O)(=O)c2ccc(C(=O)Nc3sccc3C(N)=O)cc2)C1 (stereo not given),i,i,1.9,-10,i,i,x,x,x
C[C@@H]1CC[C@@]23COC(=O)C2=CCC[C@@H]3[C@@]1(C)CC/C(=C/CO)CO,x,i,x,x,x,x,x,x,x
Cc1cccc2nc3ccccc3cc12,i,i,-1.8,-6,i,i,x,x,x
Cc1cccc(N2CCN(C(=O)c3ccc4c(c3)c(C)c(C)n4C)CC2C)c1 (stereo not given),i,i,-0.32,-11,i,i,i,i,i
Cc1cc(C)nc(N/N=C/c2ccccc2OCc2ccc([N+](=O)[O-])cc2)n1,i,i,0.17,-8,i,-15*,51%*,i,28%*
CCOc1ccc(NC(=O)CCC(=O)c2ccc(Br)cc2)cc1,i,i,0.88,-4,i,i,x,x,x
O=C(CSc1nc2ccccc2[nH]1)Nc1ccc(N2CCOCC2)cc1,i,i,0.04,-15,i,i,x,x,x
CCC(c1nnnn1C(C)(C)C)N1CCN(c2cc(Cl)ccc2C)CC1 (stereo not given),i,-8.9*,2.4,-5,i,-9.9*,49%*,i,47%*
C/C=C(\C)C(=O)OC1CC(C)(C)C[C@H]2C3=CC[C@@H]4[C@@]5(C)CCC(O[C@@H]6O[C@@H](C(=O)O)[C@@H](O)C(O[C@@H]7OC[C@H](O)[C@@H](O)[C@@H]7O[C@@H]7OC(CO)C(O)[C@@H](O)[C@@H]7O)C6O[C@@H]6OC(CO)C(O)C(O)C6O)[C@@](C)(CO)[C@@H]5CC[C@]4(C)[C@]3(C)CC(O)[C@@]12CO (stereo not given in full),x,i,x,x,x,x,x,x,x
Cc1ccc(NC(=O)CS(=O)CC(=O)N(CC(=O)NC(C)(C)C)c2cccc(C)c2C)cc1 (stereo not given),i,i,0.26,-4,i,i,x,x,x
Cc1ccc(C(=O)NCCC(=O)NCc2ccco2)cc1,i,i,1.2,-9,i,i,x,x,x
Cc1c(N2C(=O)/C(=C\c3cccc4ccccc34)SC2=S)c(=O)n(-c2ccccc2)n1C,i,-9.4*,-0.26,-6,i,i,i,i,i
O=C(Nc1ccc([N+](=O)[O-])cn1)C1CC1,i,i,0.89,-5,i,i,x,x,x
Clc1cccc(CSc2nnc(-c3ccccn3)n2Cc2ccco2)c1,i,i,-3.9,-19,i,i,x,x,x
CCCn1nc(NC(=O)c2cccs2)c2cc3cc(OC)ccc3nc21,i,i,0.32,-5,i,-10*,i,i,i
Cc1cc(C)c2nc(NNC(=O)c3ccc(S(=O)(=O)N4CCCC(C)C4)cc3)sc2c1 (stereo not given),i,i,-0.39,-12,i,i,i,i,i
CSCC(C)N1CCC(N2CCC(C(=O)NCc3ccccn3)CC2)CC1 (stereo not given),i,i,-0.24,-11,i,i,x,x,x
CCOc1ccc(C2=C(C=C(C#N)C#N)C(c3ccccc3)c3ccccc3O2)cc1 (stereo not given),i,i,-1.4,-9,i,-11*,50%*,i,24%*
CCC(c1nnc(SCC(=O)Nc2c(F)cccc2F)n1Cc1ccccc1)N(C)C (stereo not given),i,i,0.68,-9,i,i,x,x,x
Cc1ccc(C)c(C(=O)COC(=O)c2ccc(Br)o2)c1,i,i,-1.9,-8,i,-8.7*,36%*,i,i
COc1ccc(CSCC(=O)Nc2ccccc2SC)cc1,i,i,-2.8,-5,i,i,i,i,i
Cc1ccc2c(c1)N(CCC(=O)NC1CCCCC1)C(=O)CO2,i,i,-0.3,-9,i,i,i,i,i
COc1ccc(CN(C(=O)c2oc3ccccc3c2C)C2CCS(=O)(=O)C2)cc1OC (stereo not given),x,i,x,x,x,x,x,x,x
COc1cc(C)ccc1N(CCCN1C(=O)c2cccc3cccc(c23)C1=O)C(=O)c1cccs1,i,i,1.2,-22,i,-14*,80%*,i,34%*
COc1ccc(C2=NN(C(=O)c3ccccc3)C(c3ccc(OC)c(OC)c3)C2)cc1OC (stereo not given),i,i,-0.46,-7,i,i,x,x,x
SMILES,KCNQ1 pot,KCNK3 block,Kir21 inh,hERG protect,KCNQ1 inh,KCNK9 block,KCNK9 block conf,Kir2-1 spec,KCNK9 uninduced
Oc1ccc(/C=N/Nc2cc(N3CCCC3)nc(N3CCCC3)n2)cc1,i,i,0.52,-6,i,i,x,x,x
O=C(Cc1ccc(NS(=O)(=O)c2cccc(C(F)(F)F)c2)cc1)NCCN1CCOCC1,i,i,-0.15,-14,i,i,x,x,x
O=C(NC(c1ccccc1)c1c(O)ccc2ccccc12)c1ccccc1Cl (stereo not given),i,-9.4*,0.05,-7,i,-10*,i,i,44%*
Cc1ccc(-c2ocnc2C(=O)Nc2ccccc2NC(=O)c2ccccn2)cc1,i,i,1.9,-7,i,i,x,x,x
COc1cc(NC(=O)CSc2nc(C3CC3)nc3ccccc23)cc(OC)c1,i,i,-2.7,-8,i,i,x,x,x
CCN(CC)CCN(Cc1cc2cc3c(cc2[nH]c1=O)OCO3)C(=S)NCCOC,i,i,1.9,-3,i,i,x,x,x
CCOc1ccc(N(C)S(=O)(=O)c2cc(-c3cc(C)no3)ccc2C(C)C)cc1,i,i,1.2,-19,i,-9.5*,52%*,i,42%*
Cc1nnc(-c2ccccc2)c(=O)n1/N=C/c1c(O)ccc2ccccc12,i,i,0.57,-6,8*,-8.8*,38%*,i,34%*
CCOC(=O)c1ccc(N2CCCCC2)c(NS(=O)(=O)c2cccc(C(F)(F)F)c2)c1,i,i,0.53,-6,i,-11*,56%*,i,34%*
COc1cc(CC(=O)OCC(=O)NCCc2ccc(S(N)(=O)=O)cc2)cc(OC)c1OC,x,i,x,x,x,x,x,x,x
O=C(Nc1ccc(Br)cc1Br)c1cccc2c1C(=O)N(C1CCCCC1)C2,i,i,0.05,-8,i,-18*,50%*,i,33%*
COC(=O)/C(=C\c1ccc2c(c1)c1ccccc1n2C)NC(=O)c1ccccc1,i,i,-0.38,-9,i,-9.6*,36%*,i,i
Cc1ccc2c(c1)CCCN2C(=O)CSc1ccccc1,i,i,-3.4,-11,i,i,i,i,i
COc1cc(NC(=O)c2ccc(C(=O)c3ccccc3)cc2)cc(OC)c1OC,i,i,0.94,-5,i,i,x,x,x

# From PubChem BioAssay
